As usually defined, the pIC50 is the negative decadic logarithm of the IC50, by convention in mol/L. Low values mean a high IC50, high ones a low IC50.

Molecules are shown by their SMILES. pIC50: −log10 of the molar value. Where only a bound is given, the exact number is not on record here.

Consider 15 compounds from ChEMBL document CHEMBL1158120, “Cytotoxic oxygenated triterpenoid saponins from Symplocos chinensis” (J Nat Prod, 2006).

Holding throughout (type): functional, cell-based
For experiment [1], the system named is BGC-823. Put plainly: Cytotoxicity against human BGC-823 cells by MTT assay. The method, boiled down: (§1)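 MTT read-out of tumour-cell viability. IC50 values in µM are reported as means of three independent experiments.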
Background: Tetrazolium dyes change colour on reduction, which living cells bring about.

For experiment [2], the system named is Bel-7402. Put plainly: Cytotoxicity against human Bel-7402 cells by MTT assay. The method, boiled down:
as §1

Experiment [3] has as its system HCT-8. Put plainly: Cytotoxicity against human HCT8 cells by MTT assay. The method, boiled down:
as §1

For experiment [4], the system named is A549. Put plainly: Cytotoxicity against human A549 cells by MTT assay. The method, boiled down:
as §1

In experiment [5] the test system is A2780. Put plainly: Cytotoxicity against human A2780 cells by MTT assay. The method, boiled down: as §1

For the compound `CCC(C)C(=O)O[C@H]1[C@H](OC(=O)/C=C(/C)CCC=C(C)C)C(C)(C)C[C@H]2C3=CC[C@@H]4[C@@]5(C)CC[C@H](O[C@@H]6O[C@H](C(=O)O)[C@@H](O[C@@H]7O[C@@H](CO)[C@H](O)[C@H]7O)[C@H](OC(C)=O)[C@H]6O[C@@H]6O[C@H](CO)[C@@H](O)[C@H](O)[C@H]6O)C(C)(C)[C@@H]5CC[C@@]4(C)[C@]3(C)[C@@H](O)[C@@H](O)[C@]21CO` (stereo not given in full) [SYMPLOCOSOSIDE G], the pIC50 is 5.72 in experiment [1]; 5.74 in experiment [2]; 5.70 in experiment [3]; 5.68 in experiment [4]; 5.85 in experiment [5].

Take `CCOC(=O)[C@H]1O[C@@H](O[C@H]2CC[C@]3(C)[C@H]4CC=C5[C@@H]6CC(C)(C)[C@@H](OC(=O)/C=C(/C)CCC=C(C)C)[C@H](OC(=O)C(C)CC)[C@]6(CO)[C@H](O)[C@H](O)[C@@]5(C)[C@]4(C)CC[C@H]3C2(C)C)[C@H](O[C@@H]2O[C@H](CO)[C@@H](O)[C@H](O)[C@H]2O)[C@@H](O)[C@@H]1O[C@@H]1O[C@@H](CO)[C@H](O)[C@H]1O` (stereo not given in full) [SYMPLOCOSOSIDE Q]: the pIC50 was under 5.00 in experiment [1]; under 5.00 in experiment [2]; under 5.00 in experiment [3]; under 5.00 in experiment [4]; 5.26 in experiment [5].

Regarding `CCCCOC(=O)[C@H]1O[C@@H](O[C@H]2CC[C@]3(C)[C@H]4CC=C5[C@@H]6CC(C)(C)[C@@H](OC(=O)/C=C(/C)CCC=C(C)C)[C@H](OC(=O)C(C)CC)[C@]6(CO)[C@H](O)[C@H](O)[C@@]5(C)[C@]4(C)CC[C@H]3C2(C)C)[C@H](O[C@@H]2O[C@H](CO)[C@@H](O)[C@H](O)[C@H]2O)[C@@H](O)[C@@H]1O[C@@H]1O[C@@H](CO)[C@H](O)[C@H]1O` (stereo not given in full) [SYMPLOCOSOSIDE C], the pIC50 in experiment [1] is 5.37; in experiment [2] it was 5.82; in experiment [3] it was 5.54; in experiment [4], under 5.00; in experiment [5], 5.89.

On to `CC(=O)O[C@@H]1[C@@H](O[C@@H]2O[C@H](CO)[C@@H](O)[C@H](O)[C@H]2O)[C@H](O[C@H]2CC[C@]3(C)[C@H]4CC=C5[C@@H]6CC(C)(C)[C@@H](OC(=O)/C=C(/C)CCC=C(C)C)[C@H](OC(=O)C(C)C)[C@]6(CO)[C@H](O)[C@H](O)[C@@]5(C)[C@]4(C)CC[C@H]3C2(C)C)O[C@H](C(=O)O)[C@H]1O[C@@H]1O[C@@H](CO)[C@H](O)[C@H]1O` [SYMPLOCOSOSIDE L], for which the pIC50 in experiment [1] is under 5.00; in experiment [2], 5.57; in experiment [3] it was 5.77; in experiment [4], under 5.00; in experiment [5], 5.62.

As to `CCC(C)C(=O)O[C@H]1[C@H](OC(=O)/C=C/c2ccccc2)C(C)(C)C[C@H]2C3=CC[C@@H]4[C@@]5(C)CC[C@H](O[C@@H]6O[C@H](CO)[C@@H](O[C@@H]7O[C@@H](CO)[C@H](O)[C@H]7O)[C@H](O)[C@H]6O[C@@H]6O[C@H](CO)[C@@H](O)[C@H](O)[C@H]6O)C(C)(C)[C@@H]5CC[C@@]4(C)[C@]3(C)[C@@H](O)[C@@H](O)[C@]21CO` (stereo not given in full) [SYMPLOCOSOSIDE X], the pIC50 in experiment [1] was under 5.00; in experiment [2] it was 5.74; in experiment [3], 5.77; in experiment [4] it was 5.68; in experiment [5], 5.80.

Take `CCC(C)C(=O)O[C@H]1[C@H](OC(=O)/C=C(\C)CCC=C(C)C)C(C)(C)C[C@H]2C3=CC[C@@H]4[C@@]5(C)CC[C@H](O[C@@H]6O[C@H](C(=O)O)[C@@H](O[C@@H]7O[C@@H](CO)[C@H](O)[C@H]7O)[C@H](OC(C)=O)[C@H]6O[C@@H]6O[C@H](CO)[C@@H](O)[C@H](O)[C@H]6O)C(C)(C)[C@@H]5CC[C@@]4(C)[C@]3(C)[C@@H](O)[C@@H](O)[C@]21CO` (stereo not given in full) [SYMPLOCOSOSIDE H]: the pIC50 in experiment [1] is 5.60; in experiment [2] it was 5.59; in experiment [3], 5.68; in experiment [4] it was 5.57; in experiment [5], 5.85.

As for `CCC(C)C(=O)O[C@H]1[C@H](OC(=O)c2ccccc2)C(C)(C)C[C@H]2C3=CC[C@@H]4[C@@]5(C)CC[C@H](O[C@@H]6O[C@H](C(=O)O)[C@@H](O[C@@H]7O[C@@H](CO)[C@H](O)[C@H]7O)[C@H](OC(C)=O)[C@H]6O[C@@H]6O[C@H](CO)[C@@H](O)[C@H](O)[C@H]6O)C(C)(C)[C@@H]5CC[C@@]4(C)[C@]3(C)[C@@H](O)[C@@H](O)[C@]21CO` (stereo not given in full) [SYMPLOCOSOSIDE P], the pIC50 is under 5.00 in experiment [1]; under 5.00 in experiment [2]; under 5.00 in experiment [3]; under 5.00 in experiment [4]; 5.48 in experiment [5].

Regarding `CCC(C)C(=O)O[C@H]1[C@H](OC(=O)/C=C(/C)CCC=C(C)C)C(C)(C)C[C@H]2C3=CC[C@@H]4[C@@]5(C)CC[C@H](O[C@@H]6O[C@H](C(=O)OC)[C@@H](O[C@@H]7O[C@@H](CO)[C@H](O)[C@H]7O)[C@H](OC(C)=O)[C@H]6O[C@@H]6O[C@H](CO)[C@@H](O)[C@H](O)[C@H]6O)C(C)(C)[C@@H]5CC[C@@]4(C)[C@]3(C)[C@@H](O)[C@@H](O)[C@]21CO` (stereo not given in full) [SYMPLOCOSOSIDE I], the pIC50 in experiment [1] is under 5.00; in experiment [2], 5.57; in experiment [3], 5.77; in experiment [4] it was under 5.00; in experiment [5], 5.49.

`CCCCOC(=O)[C@H]1O[C@@H](O[C@H]2CC[C@]3(C)[C@H]4CC=C5[C@@H]6CC(C)(C)C[C@H](OC(=O)/C=C(/C)CCC=C(C)C)[C@]6(CO)[C@H](O)[C@H](O)[C@@]5(C)[C@]4(C)CC[C@H]3C2(C)C)[C@H](O[C@@H]2O[C@H](CO)[C@@H](O)[C@H](O)[C@H]2O)[C@@H](O)[C@@H]1O[C@@H]1O[C@@H](CO)[C@H](O)[C@H]1O` [SYMPLOCOSOSIDE F]: the pIC50 in experiment [1] is under 5.00; in experiment [2], under 5.00; in experiment [3] it was 5.40; in experiment [4] it was under 5.00; in experiment [5] it was under 5.00.

Regarding `CCCCOC(=O)[C@H]1O[C@@H](O[C@H]2CC[C@]3(C)[C@H]4CC=C5[C@@H]6CC(C)(C)[C@@H](OC(=O)/C=C(\C)CCC=C(C)C)[C@H](OC(=O)C(C)CC)[C@]6(CO)[C@H](O)[C@H](O)[C@@]5(C)[C@]4(C)CC[C@H]3C2(C)C)[C@H](O[C@@H]2O[C@H](CO)[C@@H](O)[C@H](O)[C@H]2O)[C@@H](O)[C@@H]1O[C@@H]1O[C@@H](CO)[C@H](O)[C@H]1O` (stereo not given in full) [SYMPLOCOSOSIDE D], the negative logarithm of the IC50 (pIC50) in experiment [1] is under 5.00; in experiment [2] it was 5.72; in experiment [3], under 5.00; in experiment [4], under 5.00; in experiment [5], 5.76.

Consider `CC(C)=CCC/C(C)=C\C(=O)O[C@H]1CC(C)(C)C[C@H]2C3=CC[C@@H]4[C@@]5(C)CC[C@H](O)C(C)(C)[C@@H]5CC[C@@]4(C)[C@]3(C)[C@@H](O)[C@@H](O)[C@@]12CO`, for which the pIC50 in experiment [1], in experiment [2], in experiment [3], in experiment [4] and in experiment [5] was under 5.00 throughout.

As for `CCCCOC(=O)[C@H]1O[C@@H](O[C@H]2CC[C@]3(C)[C@H]4CC=C5[C@@H]6CC(C)(C)[C@@H](OC(=O)/C=C/c7ccccc7)[C@H](OC(=O)C(C)CC)[C@]6(CO)[C@H](O)[C@H](O)[C@@]5(C)[C@]4(C)CC[C@H]3C2(C)C)[C@H](O[C@@H]2O[C@H](CO)[C@@H](O)[C@H](O)[C@H]2O)[C@@H](O)[C@@H]1O[C@@H]1O[C@@H](CO)[C@H](O)[C@H]1O` (stereo not given in full) [SYMPLOCOSOSIDE E], the pIC50 in experiment [1] was under 5.00; in experiment [2], 5.77; in experiment [3], under 5.00; in experiment [4], under 5.00; in experiment [5] it was 5.77.

For the compound `CC(=O)O[C@@H]1[C@@H](O[C@@H]2O[C@H](CO)[C@@H](O)[C@H](O)[C@H]2O)[C@H](O[C@H]2CC[C@]3(C)[C@H]4CC=C5[C@@H]6CC(C)(C)[C@@H](OC(=O)/C=C(/C)CCC=C(C)C)[C@H](OC(=O)c7ccccc7)[C@]6(CO)[C@H](O)[C@H](O)[C@@]5(C)[C@]4(C)CC[C@H]3C2(C)C)O[C@H](C(=O)O)[C@H]1O[C@@H]1O[C@@H](CO)[C@H](O)[C@H]1O` [SYMPLOCOSOSIDE J], the pIC50 is 5.74 in experiment [1]; 5.77 in experiment [2]; 5.68 in experiment [3]; 5.52 in experiment [4]; 5.85 in experiment [5].

Regarding `CCC(C)C(=O)O[C@H]1[C@H](OC(=O)/C=C/c2ccccc2)C(C)(C)C[C@H]2C3=CC[C@@H]4[C@@]5(C)CC[C@H](O[C@@H]6O[C@H](CO)[C@@H](O[C@@H]7O[C@@H](CO)[C@H](O)[C@H]7O)[C@H](OC(C)=O)[C@H]6O[C@@H]6O[C@H](CO)[C@@H](O)[C@H](O)[C@H]6O)C(C)(C)[C@@H]5CC[C@@]4(C)[C@]3(C)[C@@H](O)[C@@H](O)[C@]21CO` (stereo not given in full) [SYMPLOCOSOSIDE Y], the pIC50 in experiment [1] is under 5.00; in experiment [2], under 5.00; in experiment [3], under 5.00; in experiment [4], under 5.00; in experiment [5], 5.47.

On to `CCC(C)C(=O)O[C@H]1[C@H](OC(=O)/C=C(\C)CCC=C(C)C)C(C)(C)C[C@H]2C3=CC[C@@H]4[C@@]5(C)CC[C@H](O[C@@H]6O[C@H](C(=O)O)[C@@H](O)[C@H](O)[C@H]6O[C@@H]6O[C@H](CO)[C@@H](O)[C@H](O)[C@H]6O)C(C)(C)[C@@H]5CC[C@@]4(C)[C@]3(C)[C@@H](O)[C@@H](O)[C@]21CO` (stereo not given in full), for which the negative logarithm of the IC50 (pIC50) in experiment [1] was under 5.00; in experiment [2], under 5.00; in experiment [3], under 5.00; in experiment [4], under 5.00; in experiment [5], 5.72.
